Results on ten compounds are retold here after ChEMBL document CHEMBL1139119, “Anti-mycobacterial activity of a bis-sulfonamide” (2007).

Holding throughout (format): functional
For assay [1], the system named is Mycolicibacterium smegmatis. Nature of the assay: Antimicrobial activity against Mycobacterium smegmatis.
For assay [2], the system named is Candida albicans. Description: Antimicrobial activity against Candida albicans.
Assay [3] concerns Staphylococcus aureus. Description: Antimicrobial activity against Staphylococcus aureus. Summed up: (§1)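 Overnight bacterial culture diluted 1000-fold into fresh medium the next day, then exposed to compound at five doses (100, 25, 6.25, 1.56, 0.39 μg/mL) in DMSO (final 1% v/v). DMSO-only and ampicillin no-growth controls were included. Incubated overnight at 37 °C in duplicate. Scored as % growth inhibition, averaged over two independent determinations, giving MIC50.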

The test system of assay [4] is Vibrio harveyi. Nature of the assay: Antimicrobial activity against Vibrio harveyi. Summed up: as §1
The test system of assay [5] is Escherichia coli. Description: Antimicrobial activity against Escherichia coli.
In assay [6] the test system is Mycolicibacterium smegmatis. Nature of the assay: Growth inhibition of Mycobacterium smegmatis at 25 ug/ml.
Assay [7] concerns Mycolicibacterium smegmatis. Description: Growth inhibition of Mycobacterium smegmatis at 100 ug/ml.
Assay [8] concerns Candida albicans. Description: Growth inhibition of Candida albicans at 25 ug/ml.
The test system of assay [9] is Candida albicans. Description: Growth inhibition of Candida albicans at 100 ug/ml.

Converted amounts (≈) assume the structure as drawn. The source made the active and inactive calls. The rule behind the calls is not given here.

In general, MIC50 refers to the lowest concentration that inhibits either 50% of growth or 50% of the strains tested, depending on the study. `Nc1ccc(S(N)(=O)=O)cc1` [SULFANILAMIDE] came in with an MIC50 in [1] of over 100 µg/mL. Besides, the outcome in assay [2], in assay [3] and in assay [4] was inactive.

In turn, `CN[C@@H]1[C@H](O[C@H]2[C@H](O[C@H]3[C@H](O)[C@@H](O)[C@H](N=C(N)N)[C@@H](O)[C@@H]3N=C(N)N)O[C@@H](C)[C@]2(O)C=O)O[C@@H](CO)[C@H](O)[C@H]1O` [STREPTOMYCIN] showed an MIC50 in assay [1] of 500 µg/mL (≈ 860 µM).

On to `NS(=O)(=O)c1ccc(-n2cc(CO)nn2)cc1`, for which the MIC50 in assay [1] was over 100 µg/mL. Further, the outcome in assay [2], in [3] and in [4] was inactive.

For `[N-]=[N+]=Nc1ccc(S(N)(=O)=O)cc1`, the outcome in assay [2], in [3] and in assay [4] was inactive.

In assay [1], `C#CCOC(=O)c1ccc(S(N)(=O)=O)cc1` had an MIC50 of over 100 µg/mL. In addition, the result in [2], in assay [3] and in assay [4] was inactive.

On to `NS(=O)(=O)c1ccc(C(=O)O)cc1` [CARZENIDE], for which, in assay [1], the MIC50 is over 100 µg/mL. The result in assay [2], in assay [3] and in [4] was inactive.

Compound `C#CCNC(=O)c1ccc(S(N)(=O)=O)cc1` yielded an MIC50 in assay [1] of over 100 µg/mL. For the same compound, the outcome in assay [2], in [3] and in assay [4] was inactive.

Consider `CC1(C)S[C@@H]2[C@H](NC(=O)[C@H](N)c3ccccc3)C(=O)N2[C@H]1C(=O)O` [AMPICILLIN], for which the MIC50 in assay [3], in assay [4] and in assay [5] was 500 µg/mL (≈ 1430 µM) in each case.

With `NS(=O)(=O)c1ccc(C(=O)NCc2cn(-c3ccc(S(N)(=O)=O)cc3)nn2)cc1`, the MIC50 in [1] worked out at 100 µg/mL (≈ 229 µM). Besides, the result in assay [2], in assay [3] and in assay [4] was inactive.

Usually inhibition stands for how much of the control response was suppressed. Turning to `NS(=O)(=O)c1ccc(C(=O)OCc2cn(-c3ccc(S(N)(=O)=O)cc3)nn2)cc1`, the inhibition at 25 µg/mL in assay [6] is 68%; in assay [8] it was 36%. The MIC50 in assay [1] was under 25 µg/mL; in [2], 100 µg/mL (≈ 229 µM). Moreover, the outcome in assay [3] and in assay [4] was inactive. In addition, the inhibition at 100 µg/mL was 92% in assay [7] and 49% in assay [9].
